TDP2 absorb – human TDP2 enzyme inhibitors, primary screen, biochemical, epi absorbance, recombinant enzyme. T5PNP hydrolysis, p-nitrophenol absorbance 415 nm. inhibition, % at 12.8 µM. actives 0.34% (n = 370,000). AID 720702, 2013;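 active = inhibition above the mean of all tested compounds plus 3 SD, set per campaign, cut at about 25% in these data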
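Assay system: recombinant human TDP2 / Reagent: T5PNP substrate at 5 mM, a TopII-DNA adduct mimic / Measured by: epi absorbance from released p-nitrophenol / Evaluation: % inhibition relative to enzyme-containing and enzyme-free wells / Control set: enzyme-free and DMSO wells / Replicates: each compound tested once, singlicate / Schedule: enzyme reaction with compound for 2 h at 37 °C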
UHRF1 binding – UHRF1 methylated DNA binding inhibitors, primary screen, counter-screen for MBD2 inhibitor project, biochemical, TR-FRET, human UHRF1, single concentration | inhibition, % at 4.4 µM | actives 0.75% (n = 370,000) | UHRF1 binding to methylated oligo | AID 687016, 2013 | E3 ubiquitin-protein ligase UHRF1 (Homo sapiens), Q96T88;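 also: UHRF1 SRA domain binding a hemimethylated CpG hairpin DNA probe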
Target sequence (Q96T88 whole entry, looked up, the tested form may be a part): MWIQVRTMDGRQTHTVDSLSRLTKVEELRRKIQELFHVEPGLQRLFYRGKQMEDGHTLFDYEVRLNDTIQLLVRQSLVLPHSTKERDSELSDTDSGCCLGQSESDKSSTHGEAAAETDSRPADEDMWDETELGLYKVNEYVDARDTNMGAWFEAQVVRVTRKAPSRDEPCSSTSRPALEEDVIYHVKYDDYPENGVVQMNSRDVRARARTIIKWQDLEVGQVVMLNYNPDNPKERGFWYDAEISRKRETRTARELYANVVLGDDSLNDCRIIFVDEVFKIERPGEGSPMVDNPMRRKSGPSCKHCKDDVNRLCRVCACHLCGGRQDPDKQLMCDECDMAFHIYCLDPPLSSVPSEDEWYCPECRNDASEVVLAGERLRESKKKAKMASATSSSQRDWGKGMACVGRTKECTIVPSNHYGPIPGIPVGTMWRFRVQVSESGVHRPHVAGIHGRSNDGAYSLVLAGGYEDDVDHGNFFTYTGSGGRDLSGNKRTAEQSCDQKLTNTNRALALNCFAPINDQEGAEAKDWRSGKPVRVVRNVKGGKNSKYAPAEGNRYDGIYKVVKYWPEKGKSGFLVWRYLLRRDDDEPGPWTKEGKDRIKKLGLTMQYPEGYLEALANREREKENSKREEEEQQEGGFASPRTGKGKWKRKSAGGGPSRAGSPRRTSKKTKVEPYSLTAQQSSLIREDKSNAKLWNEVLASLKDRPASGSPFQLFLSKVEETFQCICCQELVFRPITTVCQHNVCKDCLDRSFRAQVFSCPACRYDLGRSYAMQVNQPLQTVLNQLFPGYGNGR
LEDGF integ inh – blockers of LEDGF/p75-dependent integrase strand transfer – biochemical, TR-FRET, high throughput, primary screen; HIV-1 integrase (with human LEDGF/p75); TR-FRET IN-LEDGF/p75 DNA integration, Eu/Cy5; inhibition, % at 3.7 µM; actives 0.64% (n = 370,000);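 active = inhibition above the screen-wide mean plus 3 SD, cut at about 13% in these data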;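 also: signal is the Cy5 over europium emission ratio at 671 and 618 nm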
MBD2 inh – inhibitors of MBD2 binding to methylated DNA, primary screen, biochemical, TR-FRET, DNA-binding domain, human | Methyl-CpG-binding domain protein 2 (Homo sapiens), Q9UBB5 | MBD2 binding to methylated oligonucleotide | inhibition, % at 4.4 µM | actives 0.31% (n = 370,000) | AID 686964, 2013; in the data active = inhibition above about 13%
UHRF1 DNA bind – UHRF1 methylated DNA binding inhibitors, counter-screen for MBD2 inhibitor project, biochemical, TR-FRET, human UHRF1; shares compounds with MBD2 inh; UHRF1 binding to methylated oligonucleotide; inhibition, % at 4.4 µM; actives 25% (n = 1,000); AID 720530, 2013;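 also: UHRF1 SRA domain binding a labeled hemimethylated CpG hairpin DNA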
MBD2 DBD conf – inhibitors of MBD2 binding to methylated DNA, confirmation, biochemical, TR-FRET, DNA-binding domain, human; shares compounds with MBD2 inh; TR-FRET MBD2-DBD binding to methylated oligonucleotide; inhibition, % at 4.4 µM; actives 26% (n = 1,000); in the data active = inhibition above about 14%
Large screens that a line does not name were inactive (follow-up assays come after a bar, where shown). In the library only some 1.6% were active in any assay of this set; here they are far more common. Rule as the data show it, unless noted: active = inhibition above about 21%; inactive = the rest.

CCCCCCCCSc1n[nH]c(N)n1	none
CCN(C(=O)COC(=O)C1=COCCO1)c1ccccc1	none
O=C(CCc1ccncc1)N1CCCC(Nc2ccc(F)cc2)C1 (configuration not stated)	none
c1ccc(CCSc2nnc(-c3cccnc3)n2Cc2ccccc2)cc1	none
CCOC(=O)c1cc(-c2ccc(N3CCOCC3)cc2)nn1-c1ccccc1C(=O)O	MBD2 inh 23 | UHRF1 DNA bind 27 | MBD2 DBD conf 27
O=C(Nc1ccc(Cl)c(Cl)c1)c1cccc2c1-c1ccccc1C2=O	none
CN(C)c1cccc(CNC(=O)c2ccc3nc([C@@H]4O[C@H](CO)[C@H](O)[C@H](O)[C@H]4O)[nH]c3c2)c1	UHRF1 binding 81
O=C(Nc1ccc(C(=O)N2CCCC2)cc1)C1CCC1	UHRF1 binding 23
COc1ccc(C(=O)NNC(=S)NC(=O)c2ccc(OC)cc2)cc1	none
CCc1nc(SCC(=O)Nc2cc(C)on2)c2c(=O)n(C)c(=O)n(C)c2n1	none
CC(C)NCCOc1cccc(Br)c1	none
O=C(O)CCc1ccc(-c2cccs2)n1CC(=O)Nc1ccccc1C(F)(F)F	MBD2 inh 28 | UHRF1 DNA bind inactive | MBD2 DBD conf inactive
Fc1ccc(C2=Nc3cccc4cccc(c34)N2)cc1	none
CCS(=O)(=O)NCC(c1cccnc1)N1CCN(c2ccccc2)CC1 (configuration not stated)	none
C[C@H]1[C@H](NC(=O)C(=NOC(C)(C)C(=O)O)c2csc(N)n2)C(=O)N1S(=O)(=O)O	UHRF1 binding 25
COc1ccc(CCNC(=O)c2cc3ccccn3n2)cc1	none
C[C@H]1[C@H](c2ccccc2)OC(O)([C@H](Cc2ccccc2)NC(=O)OC(C)(C)C)CN1C (some centres not stated)	none
CS(=O)(=O)c1ccc(C2=C(c3ccccc3)C(=O)OC2)cc1	UHRF1 binding 34, MBD2 inh 33 | UHRF1 DNA bind 46 | MBD2 DBD conf 45
Oc1ccccc1Oc1ncc(Br)c(N2CCOCC2)n1	none
COc1ccc(-c2nc(-c3ccccn3)ncc2S(C)(=O)=O)cc1	none
COc1ccc(CNC(=O)c2sc(=O)n(Cc3cc(C(C)=O)ccc3OC)c2C)cc1	UHRF1 binding 22
CCCc1cc(=O)oc2c(C)c(OC3CCCCC3=O)ccc12 (configuration not stated)	none
C[C@@H]1CN([C@@H](C)CO)C(=O)CCCn2nncc2CO[C@H]1CN(C)Cc1ccccc1	none
Cc1[nH]c(=O)[nH]c(=O)c1S(=O)(=O)Nc1ccc(S(N)(=O)=O)cc1	none
O=C(Cn1cnc2scc(-c3cccc([N+](=O)[O-])c3)c2c1=O)NCc1ccco1	MBD2 inh 24 | UHRF1 DNA bind 23 | MBD2 DBD conf 17
O=C(Nc1nc(-c2ccco2)c(-c2ccco2)s1)c1cnccn1	UHRF1 binding 40, LEDGF integ inh 48
C[C@H]1[C@@H](OC(=O)NCc2cccc(C(F)(F)F)c2)CC[C@@]23CCCN2C(=O)CCC[C@@H]13	none
CCOc1cc(C(=O)Nc2ccc3c(c2)OCO3)ccc1OC(F)F	UHRF1 binding 23
O=C(C(=O)N1CCC(CNS(=O)(=O)c2ccc3ccccc3c2)CC1)c1cc2ccccc2o1	none
Cc1cc(Nc2cc(F)c(F)c(F)c2)cc(=O)n1-c1cc(F)c(F)c(F)c1	none
Cn1ccc2c(N3c4ccccc4CCc4ccccc43)cc3c(c21)C1CCC3C1 (configuration not stated)	none
O=C(Nc1nnc(CCN2CCCCC2)s1)c1ccccc1Cl	UHRF1 binding 25, MBD2 inh 16 | UHRF1 DNA bind inactive | MBD2 DBD conf inactive
COCCSc1nnc(NC(=O)c2ccc3c(c2)OCO3)s1	UHRF1 binding 69
CCCc1nc2ccc(C(=O)OC)cn2c1Cc1cccc(F)c1	UHRF1 binding 26, MBD2 inh 17 | UHRF1 DNA bind inactive | MBD2 DBD conf inactive
COc1ccc(CSc2nnc(SCc3ccccc3)s2)cc1	none
CC(C)n1c(SCC(=O)NC2CCCCC2)nnc1-c1ccco1	UHRF1 binding 43
Oc1ccc(N2CCN(Cc3c(-c4ccccc4)nc4ccccn34)CC2)cc1	MBD2 inh 80 | UHRF1 DNA bind inactive | MBD2 DBD conf inactive
C/C(Cn1cnc([N+](=O)[O-])n1)=N/NC(=O)COc1ccccc1Cl	UHRF1 binding 24
CCN1CCN(c2sc(S(=O)(=O)CC)nc2S(=O)(=O)c2ccc(C)cc2)CC1	none
CC(C)N(CC#CCC1(O)c2ccccc2-c2ccccc21)CCO	UHRF1 binding 28.1
CC1(C(=O)NCc2ccccc2)Cc2c(-c3ccccc3)ccnc2O1 (configuration not stated)	UHRF1 binding 66
CC(C)(Oc1ccc(F)cc1)C(=O)OCC(=O)c1ccc(S(C)(=O)=O)cc1	MBD2 inh 36 | UHRF1 DNA bind inactive | MBD2 DBD conf inactive
CC1=C/C(=C\c2ccc(Br)o2)C(=O)O1	UHRF1 binding 53, MBD2 inh 16
O=C1OCC(c2ccccc2)=C1c1ccccc1	UHRF1 binding 21, MBD2 inh 22 | UHRF1 DNA bind 36 | MBD2 DBD conf 38
COc1ccc(/C=C2/CN(Cc3ccc(OC)cc3OC)C3=N[C@H](c4ccccc4)CC(=O)N32)cc1	none
C[N+](=O)C1C(=O)Nc2ccccc21 (configuration not stated)	MBD2 inh 101 | UHRF1 DNA bind inactive | MBD2 DBD conf inactive
Cc1nc2ccc(NC(=O)c3ccc(S(=O)(=O)N(C)c4ccccc4)cc3)cc2s1	UHRF1 binding 26.1
Oc1ccccc1C=Nn1c(-c2ccccc2F)n[nH]c1=S	none
CCc1nnc(NC(=O)CN2CCN(Cc3ccccc3Cl)CC2)s1	MBD2 inh 17 | UHRF1 DNA bind inactive | MBD2 DBD conf inactive
O=C1CCC[C@H]2CC3(CC[C@]24CCCN14)OCCO3	none
C[C@@H]1CN([C@@H](C)CO)C(=O)CCCn2cc(nn2)CO[C@H]1CN(C)C(=O)NC1CCCCC1	UHRF1 binding 20.7
CCn1nc(C)c(NC(=O)c2ccc(Cl)cc2)c1C	UHRF1 binding 27
CCOC(=O)N[C@@H](CC(C)C)C(=O)N1CCC[C@H]1C(=O)NCc1ccccc1	none
Oc1ccccc1Oc1ncc(Br)c(Cl)n1	UHRF1 binding 22

Bioassay records (PubChem BioAssay)
